9 molecules from ChEMBL document CHEMBL4028902, “Azetidine and Piperidine Carbamates as Efficient, Covalent Inhibitors of Monoacylglycerol Lipase” (J Med Chem, 2017) can be followed below.

SMILES strings stand for the structures. pIC50: −log10 of the molar value.

Data set [1] in a line: Lipophilicity, log D of the compound. Particulars: octanol/water. It is filed as physicochemical.
The target in data set [2] is T1, Fatty-acid amide hydrolase 1 (Homo sapiens, UniProt O00519).
T1 sequence (O00519 whole entry): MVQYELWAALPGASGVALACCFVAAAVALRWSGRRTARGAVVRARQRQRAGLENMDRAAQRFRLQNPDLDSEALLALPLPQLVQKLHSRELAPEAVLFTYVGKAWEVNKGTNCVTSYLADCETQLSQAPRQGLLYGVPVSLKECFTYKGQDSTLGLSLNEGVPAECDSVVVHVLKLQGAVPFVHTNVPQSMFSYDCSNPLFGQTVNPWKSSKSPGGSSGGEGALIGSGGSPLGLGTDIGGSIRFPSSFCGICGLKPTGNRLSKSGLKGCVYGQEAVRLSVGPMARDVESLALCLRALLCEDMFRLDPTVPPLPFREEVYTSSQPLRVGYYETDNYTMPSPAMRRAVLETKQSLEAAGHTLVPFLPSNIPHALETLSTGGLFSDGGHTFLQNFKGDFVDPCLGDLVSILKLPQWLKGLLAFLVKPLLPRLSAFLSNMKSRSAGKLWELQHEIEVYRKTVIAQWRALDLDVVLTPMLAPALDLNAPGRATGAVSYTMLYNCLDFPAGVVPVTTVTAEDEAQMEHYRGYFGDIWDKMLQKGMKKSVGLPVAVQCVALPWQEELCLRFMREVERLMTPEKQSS
Briefly: Inhibition of human recombinant FAAH using arachidonoyl-AMC as substrate preincubated for 30 mins followed by substrate addition measured after 60 mins by fluorescence assay. The gist of the method:
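Human recombinant FAAH (0.0125 unit final) in 50 mM Tris pH 9.0, 1 mM EDTA, preincubated 30 min at room temperature with compound (final 30 μM–0.3 nM). Arachidonoyl-AMC added (5 μM final), reaction run 60 min, fluorescence Ex/Em 355/460. Percent inhibition versus no-compound and full-inhibition controls.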

Data set [3] has as its target T2, Monoglyceride lipase (Homo sapiens) (UniProt Q99685).
T2 sequence (whole entry): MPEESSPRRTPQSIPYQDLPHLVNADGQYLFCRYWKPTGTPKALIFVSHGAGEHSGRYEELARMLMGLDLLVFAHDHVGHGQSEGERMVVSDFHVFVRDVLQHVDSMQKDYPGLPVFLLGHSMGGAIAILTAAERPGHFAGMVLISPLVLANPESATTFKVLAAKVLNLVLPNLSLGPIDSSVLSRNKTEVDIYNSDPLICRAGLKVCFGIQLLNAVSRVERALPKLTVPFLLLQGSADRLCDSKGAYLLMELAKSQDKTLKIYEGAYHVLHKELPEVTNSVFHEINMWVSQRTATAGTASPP
The data set can be described thus: Ratio of Kinact to Ki for human recombinant MAGL using 7-HCA as substrate after 60 mins by fluorescence assay. The gist of the method: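 Run as the MAGL 7-HCA assay, but substrate added with no preincubation (T = 0), fluorescence read every minute at decreasing compound concentrations to give progress curves. kobs from each curve; kinact/KI from a plot of kobs against compound concentration.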

Data set [4] concerns the target T3, Monoglyceride lipase (Homo sapiens, UniProt Q99685).
T3 sequence (Q99685 whole entry): T2 sequence (whole entry)
The data set can be described thus: Inhibition of human recombinant MAGL using 7-HCA as substrate preincubated for 30 mins followed by substrate addition measured after 60 mins by fluorescence assay. The gist of the method: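 Reaction started with 7-HCA (5 μM final), run 60 min, fluorescence Ex/Em 340/465. Percent inhibition versus no-compound and full-inhibition controls; IC50 from four-parameter fit.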

In turn, `O=C(OC(C(F)(F)F)C(F)(F)F)N1CC(c2ccn(C3CCOCC3)n2)C1` displayed a logD in data set [1] of 3.2. Moreover, the pIC50 in data set [2] was 5.03; in data set [4], 8.72. Further, the Ratio in data set [3] came to 102000 M⁻¹ s⁻¹.
`O=C(OC(C(F)(F)F)C(F)(F)F)N1CC(c2cc(-c3ccccc3)n(-c3ccccc3)n2)C1` showed a logD in data set [1] of 5.7. In addition, the pIC50 is 6.31 in data set [2] and 9.52 in data set [4]. For the same molecule, the Ratio in data set [3] turned out to be 293000 M⁻¹ s⁻¹.
With `O=C(OC(C(F)(F)F)C(F)(F)F)N1CC(c2ccnc(N3CCOCC3)n2)C1`, the logD in data set [1] was found to be 3. Further, the negative-log IC50 (pIC50) is below 4.52 in data set [2] and 8.72 in data set [4]. Further, the Ratio in data set [3] was found to be 121000 M⁻¹ s⁻¹.
The corresponding values for `O=C(OC(C(F)(F)F)C(F)(F)F)N1CC(N2CCN(c3ncccn3)CC2)C1` are 2.9, 5.60, 8.49 and 18000 M⁻¹ s⁻¹.
`Cn1ccc(C2CN(C(=O)OC(C(F)(F)F)C(F)(F)F)C2)n1`: in data set [1], the logD turned out to be 2.4. For the same molecule, the results for the pIC50 in data set [2] and in data set [4] were below 4.70 and 7.41, respectively. Also, the Ratio in data set [3] stood at 4050 M⁻¹ s⁻¹.
Turning to `O=C(OC(C(F)(F)F)C(F)(F)F)N1CC(c2nc(-c3ccccc3)no2)C1`, in data set [1], the logD was 4.2. In addition, the pIC50 is 6.38 in data set [2] and 9.42 in data set [4]. Also, the Ratio in data set [3] came to 840000 M⁻¹ s⁻¹.
`O=C(OC(C(F)(F)F)C(F)(F)F)N1CC(c2ccn(-c3cnccn3)n2)C1` had a logD in data set [1] of 2.8. The values for the pIC50 in data set [2] and in data set [4] were 5.96 and 9.13, respectively. Moreover, the Ratio in data set [3] turned out to be 329000 M⁻¹ s⁻¹.
Take `O=C(OC(C(F)(F)F)C(F)(F)F)N1CC(c2ccn(-c3ccc(F)c(F)c3)n2)C1`: the logD in data set [1] is 4.6. Also, the results for the pIC50 in data set [2] and in data set [4] were 6.17 and 9.74, respectively. Also, the Ratio in data set [3] turned out to be 978000 M⁻¹ s⁻¹.
`O=C(OC(C(F)(F)F)C(F)(F)F)N1CC(c2ccn(Cc3ccccc3)n2)C1`: the logD in data set [1] amounted to 4.4. Also, the values for the pIC50 in data set [2] and in data set [4] were 6.80 and 9.39, respectively. In addition, the Ratio in data set [3] is 791000 M⁻¹ s⁻¹.

In general, logD refers to lipophilicity at a set pH, counting ionised and neutral species. One may read the pIC50 as −log10 of the IC50, conventionally taken in molar units.
